Assay results: ChEMBL document CHEMBL3576863, “Structural requirements for bisphosphonate binding on hydroxyapatite: NMR study of bisphosphonate partial esters” (ACS Med Chem Lett, 2015)
Activity calls are given as the source filed them. No cut-off for these calls is given here.

System: Hydroxyapatite
Assay: Binding affinity to hydroxyapatite at 3.2 to 3.7 mM after 1 hr by NMR analysis relative to control
Settings: not given
Procedure, shortened: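 Synthetic hydroxyapatite used as a bone model. Each bisphosphonate solution was mixed with HAP for 1 h. Percent HAP-bound was calculated from the solution concentration difference before and after incubation. Statistical comparison by t test.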

Activity [%]	SMILES
70	O=P(O)(O)CP(=O)(O)O
41.9	O=P(O)(O)C(Cl)(Cl)P(=O)(O)O [CLODRONIC ACID]
70	NCCCC(O)(P(=O)(O)O)P(=O)(O)O
70	CC(O)(P(=O)(O)O)P(=O)(O)O [ETIDRONIC ACID]

System: Hydroxyapatite
Assay: Binding affinity to hydroxyapatite at 3.6 to 10.7 mM after 1 hr by NMR analysis relative to control
Settings: not given
Procedure, shortened: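 Hydroxyapatite (HAP) used as a synthetic bone surrogate. BP solution mixed with HAP for 1 h. Bound fraction expressed as percent of BP bound to HAP, calculated from the concentration difference of the BP solution before and after HAP incubation. Statistics by t test.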

SMILES	Activity
CC(O)(P(=O)(O)O)P(=O)(O)Oc1ccccc1 (stereo unspecified)	48%
COP(=O)(OC)C(C)(O)P(=O)(O)O (stereo unspecified)	12.6%
COP(=O)(O)C(C)(O)P(=O)(O)OC (stereo unspecified)	3.8%
COP(=O)(OC)C(O)(CCCN)P(=O)(O)O (stereo unspecified)	21.7%
CC(C)OP(=O)(OC(C)C)C(C)(O)P(=O)(O)O (stereo unspecified)	11.4%
COP(=O)(O)CP(=O)(O)O	18.6%
CC(C)OP(=O)(O)C(Cl)(Cl)P(=O)(O)O	inactive
CC(=O)NCCCC(OC(C)=O)(P(=O)(O)O)P(=O)(O)O	47.7%
COP(=O)(O)C(O)(CCCN)P(=O)(O)O (stereo unspecified)	31%
COP(=O)(O)C(Cl)(Cl)P(=O)(O)O	inactive
COP(=O)(O)C(C)(O)P(=O)(OC)OC (stereo unspecified)	inactive
COP(=O)(O)C(C)(O)P(=O)(O)O (stereo unspecified)	55.6%
COP(=O)(O)CP(=O)(O)OC	inactive
COP(=O)(O)CP(=O)(OC)OC	inactive

System: not listed separately
Assay: Half life in human plasma at 0.015 mg/kg, iv
Assay type: ADME, organism-based
Settings: not given

half-life [h]	SMILES
1	CC(O)(P(=O)(O)O)P(=O)(O)O [ETIDRONIC ACID]

System: not listed separately
Assay: Half life in human plasma at 2.5 to 4 mg/kg, iv
Assay type: ADME, organism-based
Settings: not given

half-life [h]	SMILES
1	O=P(O)(O)C(Cl)(Cl)P(=O)(O)O [CLODRONIC ACID]

System: Homo sapiens
Assay: Half life in human plasma at 1 mg/kg, iv
Assay type: ADME, organism-based
Settings: in vivo

t1/2 [h]	SMILES
1	NCCC(O)(P(=O)(O)O)P(=O)(O)O [PAMIDRONIC ACID]
